ChEMBL document CHEMBL2177098, “Synthesis and evaluation of novel ¹⁸F labeled 2-pyridinylbenzoxazole and 2-pyridinylbenzothiazole derivatives as ligands for positron emission tomography (PET) imaging of β-amyloid plaques” (J Med Chem, 2012)

Tests used:
Kidney [1] = assay: Drug uptake in ICR mouse kidney at 370 kBq/100 ul, iv at 60 mins by gamma-counting analysis; type: ADME, organism-based; conditions: in vivo, 1 h
Method in brief: (§1)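 Male ICR mice (5 weeks, about 20 g) got 18F tracer in saline (370 KBq per 100 μL) via tail vein; n = 5 per time point, killed at 2, 10, 30, 60 min. Organs weighed and γ-counted; percent dose per gram wet tissue from comparison with diluted injectate aliquots.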

Intestine [2] = assay: Drug uptake in ICR mouse intestine assessed per organ at 370 kBq/100 ul, iv at 10 mins by gamma-counting analysis; type: ADME, organism-based; conditions: in vivo
Method in brief: (§2)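 Male ICR mice (5 weeks, about 20 g) got 18F tracer in saline (370 KBq per 100 μL) via tail vein; n = 5 per time point, killed at 2, 10, 30, 60 min. Organs removed and γ-counted against diluted injectate; expressed as % injected dose per organ.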

Bone [3] = assay: Drug uptake in ICR mouse bone at 370 kBq/100 ul, iv at 10 mins by gamma-counting analysis; type: ADME, organism-based, Bone element; conditions: in vivo; method in brief: as §1
Spleen [4] = assay: Drug uptake in ICR mouse spleen at 370 kBq/100 ul, iv at 60 mins by gamma-counting analysis; type: ADME, organism-based; conditions: in vivo, 1 h; method in brief: as §1
Stomach [5] = assay: Drug uptake in ICR mouse stomach assessed per organ at 370 kBq/100 ul, iv at 10 mins by gamma-counting analysis; type: ADME, organism-based; conditions: in vivo; method in brief: as §2
Lung [6] = assay: Drug uptake in ICR mouse lung at 370 kBq/100 ul, iv at 60 mins by gamma-counting analysis; type: ADME, organism-based; conditions: in vivo, 1 h; method in brief: as §1
Intestine [7] = assay: Drug uptake in ICR mouse intestine assessed per organ at 370 kBq/100 ul, iv at 2 mins by gamma-counting analysis; type: ADME, organism-based; conditions: in vivo; method in brief: as §2
Liver [8] = assay: Drug uptake in ICR mouse liver at 370 kBq/100 ul, iv at 30 mins by gamma-counting analysis; type: ADME, organism-based; conditions: in vivo, 0.5 h; method in brief: as §1
Intestine [9] = assay: Drug uptake in ICR mouse intestine assessed per organ at 370 kBq/100 ul, iv at 60 mins by gamma-counting analysis; type: ADME, organism-based; conditions: in vivo, 1 h; method in brief: as §2
Kidney [10] = assay: Drug uptake in ICR mouse kidney at 370 kBq/100 ul, iv at 10 mins by gamma-counting analysis; type: ADME, organism-based; conditions: in vivo; method in brief: as §1
Lung [11] = assay: Drug uptake in ICR mouse lung at 370 kBq/100 ul, iv at 30 mins by gamma-counting analysis; type: ADME, organism-based; conditions: in vivo, 0.5 h; method in brief: as §1
Spleen [12] = assay: Drug uptake in ICR mouse spleen at 370 kBq/100 ul, iv at 30 mins by gamma-counting analysis; type: ADME, organism-based; conditions: in vivo, 0.5 h; method in brief: as §1
[13] = n-Octanol-PBS buffer partition coefficient, log D of the compound at 1.5 MBq after 3 mins at pH 7.4; type: physicochemical
Method in brief: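 The tracer was partitioned between n-octanol and PBS by vortexing for 3 min at room temperature, then centrifuged for 5 min at 3000 rpm. Samples of the octanol (50 μL) and aqueous (500 μL) layers were counted. log D is the log of the octanol/PBS counts-per-gram ratio. The octanol layer was repartitioned until values were consistent. Measured in triplicate and repeated three times.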

Heart [14] = assay: Drug uptake in ICR mouse heart at 370 kBq/100 ul, iv at 60 mins by gamma-counting analysis; type: ADME, organism-based; conditions: in vivo, 1 h; method in brief: as §1
Blood [15] = assay: Drug uptake in ICR mouse blood at 370 kBq/100 ul, iv at 10 mins by gamma-counting analysis; type: ADME, organism-based; conditions: in vivo; method in brief: as §1
Heart [16] = assay: Drug uptake in ICR mouse heart at 370 kBq/100 ul, iv at 10 mins by gamma-counting analysis; type: ADME, organism-based; conditions: in vivo; method in brief: as §1
Liver [17] = assay: Drug uptake in ICR mouse liver at 370 kBq/100 ul, iv at 10 mins by gamma-counting analysis; type: ADME, organism-based; conditions: in vivo; method in brief: as §1
Brain [18] = assay: Drug uptake in wild type C57BL6 mouse brain at 370 KBq/100 ul after 1 hr by autoradiographic analysis; type: ADME, tissue-based; conditions: in vitro
Method in brief: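 Paraffin brain sections from 12-month-old male control C57BL6 mice were deparaffinized through xylene and graded ethanol, then held in PBS (0.2 M, pH 7.4) for 30 min. They were incubated with the ¹⁸F tracer (370 KBq per 100 μL) for 1 h at room temperature. Sections were washed in 40% EtOH, rinsed with water for 1 min, dried, and exposed to a phosphor plate for 2 h. The same sections were then stained with thioflavin S.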

Stomach [19] = assay: Drug uptake in ICR mouse stomach assessed per organ at 370 kBq/100 ul, iv at 30 mins by gamma-counting analysis; type: ADME, organism-based; conditions: in vivo, 0.5 h; method in brief: as §2
Brain [20] = assay: Drug uptake in ICR mouse brain at 370 kBq/100 ul, iv at 30 mins by gamma-counting analysis; type: ADME, organism-based; conditions: in vivo, 0.5 h; method in brief: as §1
Kidney [21] = assay: Drug uptake in ICR mouse kidney at 370 kBq/100 ul, iv at 30 mins by gamma-counting analysis; type: ADME, organism-based; conditions: in vivo, 0.5 h; method in brief: as §1
Bone [22] = assay: Drug uptake in ICR mouse bone at 370 kBq/100 ul, iv at 30 mins by gamma-counting analysis; type: ADME, organism-based, Bone element; conditions: in vivo, 0.5 h; method in brief: as §1
Lung [23] = assay: Drug uptake in ICR mouse lung at 370 kBq/100 ul, iv at 10 mins by gamma-counting analysis; type: ADME, organism-based; conditions: in vivo; method in brief: as §1
Spleen [24] = assay: Drug uptake in ICR mouse spleen at 370 kBq/100 ul, iv at 2 mins by gamma-counting analysis; type: ADME, organism-based; conditions: in vivo; method in brief: as §1
Kidney [25] = assay: Drug uptake in ICR mouse kidney at 370 kBq/100 ul, iv at 2 mins by gamma-counting analysis; type: ADME, organism-based; conditions: in vivo; method in brief: as §1
Brain [26] = assay: Drug uptake in healthy human brain at 370 KBq/100 ul after 1 hr by autoradiographic analysis; type: ADME, tissue-based; conditions: in vitro
Heart [27] = assay: Drug uptake in ICR mouse heart at 370 kBq/100 ul, iv at 30 mins by gamma-counting analysis; type: ADME, organism-based; conditions: in vivo, 0.5 h; method in brief: as §1
Bone [28] = assay: Drug uptake in ICR mouse bone at 370 kBq/100 ul, iv at 60 mins by gamma-counting analysis; type: ADME, organism-based, Bone element; conditions: in vivo, 1 h; method in brief: as §1
Blood [29] = assay: Drug uptake in ICR mouse blood at 370 kBq/100 ul, iv at 60 mins by gamma-counting analysis; type: ADME, organism-based; conditions: in vivo, 1 h; method in brief: as §1
Brain [30] = assay: Drug uptake in ICR mouse brain at 370 kBq/100 ul, iv at 10 mins by gamma-counting analysis; type: ADME, organism-based; conditions: in vivo; method in brief: as §1
Blood [31] = assay: Drug uptake in ICR mouse blood at 370 kBq/100 ul, iv at 2 mins by gamma-counting analysis; type: ADME, organism-based; conditions: in vivo; method in brief: as §1
Intestine [32] = assay: Drug uptake in ICR mouse intestine assessed per organ at 370 kBq/100 ul, iv at 30 mins by gamma-counting analysis; type: ADME, organism-based; conditions: in vivo, 0.5 h; method in brief: as §2
Brain [33] = assay: Ratio of drug uptake in brain at 2 mins to drug uptake in brain at 60 mins in ICR mouse at 370 KBq/100 ul, iv; type: ADME, organism-based; conditions: in vivo
Method in brief: (§3)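 Normal male ICR mice (5 weeks, about 20 g) received the ¹⁸F tracer in saline (370 KBq per 100 μL) by tail-vein injection. Groups of n = 5 were killed at 2, 10, 30 and 60 min. Organs were removed, weighed and γ-counted against diluted aliquots of the injectate, giving % dose per gram. Stomach and intestine were expressed per organ. The brain ratio is 2 min/60 min uptake. Values are mean ± SD.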

Bone [34] = assay: Drug uptake in ICR mouse bone at 370 kBq/100 ul, iv at 2 mins by gamma-counting analysis; type: ADME, organism-based, Bone element; conditions: in vivo; method in brief: as §1
Lung [35] = assay: Drug uptake in ICR mouse lung at 370 kBq/100 ul, iv at 2 mins by gamma-counting analysis; type: ADME, organism-based; conditions: in vivo; method in brief: as §1
Liver [36] = assay: Drug uptake in ICR mouse liver at 370 kBq/100 ul, iv at 2 mins by gamma-counting analysis; type: ADME, organism-based; conditions: in vivo; method in brief: as §1
Heart [37] = assay: Drug uptake in ICR mouse heart at 370 kBq/100 ul, iv at 2 mins by gamma-counting analysis; type: ADME, organism-based; conditions: in vivo; method in brief: as §1
Brain [38] = assay: Drug uptake in ICR mouse brain at 370 kBq/100 ul, iv at 2 mins by gamma-counting analysis; type: ADME, organism-based; conditions: in vivo; method in brief: as §1
Spleen [39] = assay: Drug uptake in ICR mouse spleen at 370 kBq/100 ul, iv at 10 mins by gamma-counting analysis; type: ADME, organism-based; conditions: in vivo; method in brief: as §1
Stomach [40] = assay: Drug uptake in ICR mouse stomach assessed per organ at 370 kBq/100 ul, iv at 60 mins by gamma-counting analysis; type: ADME, organism-based; conditions: in vivo, 1 h; method in brief: as §3
Blood [41] = assay: Drug uptake in ICR mouse blood at 370 kBq/100 ul, iv at 30 mins by gamma-counting analysis; type: ADME, organism-based; conditions: in vivo, 0.5 h; method in brief: as §1
Stomach [42] = assay: Drug uptake in ICR mouse stomach assessed per organ at 370 kBq/100 ul, iv at 2 mins by gamma-counting analysis; type: ADME, organism-based; conditions: in vivo; method in brief: as §2
Brain [43] = assay: Drug uptake in ICR mouse brain at 370 kBq/100 ul, iv at 60 mins by gamma-counting analysis; type: ADME, organism-based; conditions: in vivo, 1 h; method in brief: as §1
Liver [44] = assay: Drug uptake in ICR mouse liver at 370 kBq/100 ul, iv at 60 mins by gamma-counting analysis; type: ADME, organism-based; conditions: in vivo, 1 h; method in brief: as §1
[45] = Displacement of [125I]-IMPY from amyloid beta (1 to 42) fibrils after 2 hrs by gamma-counting analysis
Method in brief: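 Competition binding with aggregated Aβ1-42 fibrils and [125I]IMPY (60000−100000 cpm/100 μL) in 0.05% BSA (1 mL total); inhibitors 10⁻⁴−10^−8.5 M in ethanol. Incubated 37 °C for 2 h, then GF/B vacuum filtration with PBS (0.02 M, pH 7.4) washes and γ counting. Three repeats; IC50 converted to Ki by Cheng−Prusoff.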

SMILES: CNc1ccc(-c2nc3cc(OCCOCCOCC[18F])ccc3o2)cn1
- Drug uptake (Kidney [1]): 2.54 % ID/g
- Drug uptake (Intestine [2]): 22.9 %ID
- Drug uptake (Bone [3]): 1.92 % ID/g
- Drug uptake (Spleen [4]): 1.79 % ID/g
- Drug uptake (Stomach [5]): 12.32 %ID
- Drug uptake (Lung [6]): 2.34 % ID/g
- Drug uptake (Intestine [7]): 10.81 %ID
- Drug uptake (Liver [8]): 6.47 % ID/g
- Drug uptake (Intestine [9]): 25.16 %ID
- Drug uptake (Kidney [10]): 4.79 % ID/g
- Drug uptake (Lung [11]): 2.81 % ID/g
- Drug uptake (Spleen [12]): 2.18 % ID/g
- logD at 0.05 h [13]: 2.86
- Drug uptake (Heart [14]): 2.5 % ID/g
- Drug uptake (Blood [15]): 3.04 % ID/g
- Drug uptake (Heart [16]): 3.35 % ID/g
- Drug uptake (Liver [17]): 9.32 % ID/g
- Drug uptake (Brain [18]): Not Active
- Drug uptake (Stomach [19]): 12.93 %ID
- Drug uptake (Brain [20]): 2.06 % ID/g
- Drug uptake (Kidney [21]): 3.73 % ID/g
- Drug uptake (Bone [22]): 2.46 % ID/g
- Drug uptake (Lung [23]): 3.15 % ID/g
- Drug uptake (Spleen [24]): 4.13 % ID/g
- Drug uptake (Kidney [25]): 8.51 % ID/g
- Drug uptake (Brain [26]): Not Active
- Drug uptake (Heart [27]): 3.16 % ID/g
- Drug uptake (Bone [28]): 3.93 % ID/g
- Drug uptake (Blood [29]): 2.74 % ID/g
- Drug uptake (Brain [30]): 2.05 % ID/g
- Drug uptake (Blood [31]): 5.07 % ID/g
- Drug uptake (Intestine [32]): 28.65 %ID
- Ratio (Brain [33]): 2.28
- Drug uptake (Bone [34]): 1.75 % ID/g
- Drug uptake (Lung [35]): 5.3 % ID/g
- Drug uptake (Liver [36]): 14.22 % ID/g
- Drug uptake (Heart [37]): 5.5 % ID/g
- Drug uptake (Brain [38]): 4.05 % ID/g
- Drug uptake (Spleen [39]): 2.64 % ID/g
- Drug uptake (Stomach [40]): 12.02 %ID
- Drug uptake (Blood [41]): 3.16 % ID/g
- Drug uptake (Stomach [42]): 5.08 %ID
- Drug uptake (Brain [43]): 1.78 % ID/g
- Drug uptake (Liver [44]): 4.21 % ID/g
- Ki [45]: 76.9 nM
